ChEMBL document CHEMBL3627689, “Structural design, synthesis and pharmacological evaluation of 4-thiazolidinones against Trypanosoma cruzi” (Bioorg Med Chem, 2015)
Active and inactive are the calls of the source. The calls are words filed in the database; no cut-off is given here.

Legend:
Leishmania = assay: Antiparasitic activity against Leishmania; assay type: functional
Trypanosoma cruzi [1] = assay: Antichagasic activity against Trypanosoma cruzi; assay type: functional
Trypanosoma cruzi [2] = assay: Antiparasitic activity against bloodstream trypomastigote stage of Trypanosoma cruzi Y assessed as parasite viability after 24 hrs by Neubauer chamber analysis; assay type: functional, organism-based
How it was run: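 Y strain bloodstream trypomastigotes were harvested from infected LLC-MK2 cell supernatants. They were exposed to compounds at five concentrations for 24 h at 37 °C, 5% CO₂. Viable parasites were counted in a Neubauer chamber by motility. Inhibition was calculated relative to untreated cultures, and IC50 was derived by non-linear regression.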

[3] = Cytotoxicity against mouse J774 cells assessed as cell viability after 72 hrs by Alamar Blue assay; assay type: cell-based
How it was run: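 J774 macrophages were plated at 5 × 10⁴ cells/mL in RPMI + 10% FBS with gentamycin and grown 24 h at 37 °C, 5% CO₂. Compounds in DMSO (final <1%) were added at six concentrations (0.41–100 µM) in triplicate for 72 h. Viability was read by AlamarBlue at 570/600 nm after 6 h. CC50 came from three independent experiments, with gentian violet as positive control.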

[4] = Selectivity index, ratio of CC50 for mouse J774 cells to IC50 for bloodstream trypomastigote stage of Trypanosoma cruzi Y
[5] = target: Cruzipain (Trypanosoma cruzi) (UniProt P25779); assay: Competitive inhibition of Trypanosoma cruzi Cruzain using Z-FR-AMC as substrate at 100 uM preincubated for 10 mins followed by substrate addition measured every 12 secs for 5 mins by fluorescence assay relative to control
Chain of Cruzipain (Trypanosoma cruzi) (P25779 123-467 limits assumed): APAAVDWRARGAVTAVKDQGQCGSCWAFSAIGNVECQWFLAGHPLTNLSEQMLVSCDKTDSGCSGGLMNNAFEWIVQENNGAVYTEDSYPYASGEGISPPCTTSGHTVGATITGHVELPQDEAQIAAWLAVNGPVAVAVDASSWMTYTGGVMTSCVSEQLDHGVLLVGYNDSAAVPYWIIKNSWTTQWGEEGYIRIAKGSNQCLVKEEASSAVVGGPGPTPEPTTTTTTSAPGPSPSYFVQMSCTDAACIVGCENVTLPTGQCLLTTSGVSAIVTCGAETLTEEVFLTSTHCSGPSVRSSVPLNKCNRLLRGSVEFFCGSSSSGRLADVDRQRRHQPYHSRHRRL

Trypanosoma cruzi [6] = assay: Antiparasitic activity against amastigote stage of Trypanosoma cruzi Y in BALB/c mouse macrophages assessed as decrease in number of infected cells at 50 uM incubated for 6 hrs by Giemsa staining-based optical microscopic analysis; assay type: functional, organism-based
How it was run: (§1)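 Thioglycolate-elicited peritoneal macrophages from BALB/c mice, 2 × 10⁵ cells/well on coverslips in RPMI + 10% FBS for 24 h, then infected with Y strain trypomastigotes (10 per macrophage) for 2 h. Free parasites washed off. Compounds added at 50 µM for 6 h, medium replaced, 3 days further culture. Methanol fixation, Giemsa staining, 100 cells counted per slide. Triplicate, two independent experiments.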

Trypanosoma cruzi [7] = assay: Antiparasitic activity against amastigote stage of Trypanosoma cruzi Y in BALB/c mouse macrophages assessed as decrease in number of intracellular amastigotes at 50 uM incubated for 6 hrs by Giemsa staining-based optical microscopic analysis; assay type: functional, organism-based; how it was run: as §1
Trypanosoma cruzi [8] = assay: Antiparasitic activity against bloodstream trypomastigote stage of Trypanosoma cruzi Y infected in BALB/c mouse assessed as reduction of parasitemia at 100 mg/kg, po qd administered for 5 days measured on day 10 post infection relative to vehicle-treated control; assay type: functional; design: scale not given: the % may be the effect or the level left
How it was run: (§2)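 Female BALB/c mice (6 per group, randomized) were infected with 10⁴ Y strain trypomastigotes. They were dosed orally at 100 mg/kg once daily for 5 days starting day 5 post-infection. Parasitemia was counted as trypomastigotes in fresh blood. Reduction = (vehicle mean − treated mean)/vehicle mean × 100%.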

Trypanosoma cruzi [9] = assay: Antiparasitic activity against bloodstream trypomastigote stage of Trypanosoma cruzi Y infected in BALB/c mouse assessed as reduction of parasitemia at 100 mg/kg, po qd administered for 5 days measured on day 12 post infection relative to vehicle-treated control; assay type: functional; design: scale not given: the % may be the effect or the level left; how it was run: as §2
Trypanosoma cruzi [10] = assay: Antiparasitic activity against bloodstream trypomastigote stage of Trypanosoma cruzi Y infected in BALB/c mouse assessed as increase in survival rate by measuring mortality at 100 mg/kg, po qd administered for 5 days measured until 30 days; assay type: functional, organism-based
How it was run: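 Female BALB/c mice (6 per group) were infected with 10⁴ Y strain trypomastigotes. From day 5 post-infection they received 100 mg/kg orally once daily for 5 days. Controls were vehicle (untreated infected) and benznidazole 100 mg/kg. Survival was followed for 30 days after infection in one experiment.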

Mus musculus = assay: Toxicity in BALB/c mouse infected with bloodstream trypomastigote stage of Trypanosoma cruzi Y assessed as body weight loss at 100 mg/kg, po qd administered for 5 days; assay type: organism-based; conditions: in vivo, 120 h
Trypanosoma cruzi [11] = assay: Antiparasitic activity against amastigote stage of Trypanosoma cruzi Y in BALB/c mouse macrophages assessed as decrease in number of intracellular amastigotes incubated for 6 hrs by Giemsa staining-based optical microscopic analysis; assay type: functional, organism-based
How it was run: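 Peritoneal BALB/c macrophages (thioglycolate-elicited) were infected with Y strain trypomastigotes at 10:1 for 2 h and washed. Compounds at five concentrations (1–50 µM) were applied for 6 h, followed by fresh medium and 3 days of culture. Amastigotes per 100 macrophages were counted after Giemsa staining.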

Trypanosoma cruzi [12] = assay: Potency index, ratio of benznidazole IC50 to compound IC50 for bloodstream trypomastigote stage of Trypanosoma cruzi Y; assay type: functional
Trypanosoma cruzi [13] = assay: Potency index, ratio of benznidazole IC50 to compound IC50 for amastigote stage of Trypanosoma cruzi Y in BALB/c mouse macrophages; assay type: functional

SMILES | IC50 (Trypanosoma cruzi [2]) [µM] | CC50 at 72 h [3] [µM] | Ratio CC50/IC50 [4] | inhibition [5] [%] | also measured
O=C(N[C@@H](Cn1ccnc1)c1ccc(-c2ccc(F)cc2)cc1F)c1ccc(-c2nnc(-c3ccccc3)o2)cc1 | – | – | – | – | Activity (Leishmania): 89%; Activity (Trypanosoma cruzi [1]): 100%
C/C(=N\N=C1\SC(c2ccccc2)C(=O)N1c1ccccc1)c1ccc(Cl)c(Cl)c1 (centres undefined) | 17.7 | 27.1 | 1.5 | 27 | –
CCC1S/C(=N/N=C(\C)c2ccc(Cl)c(Cl)c2)N(C)C1=O (centres undefined) | 48.5 | > 100 | >2 | 20 | –
C/C(=N\NC(=S)Nc1ccccc1)c1ccc(Cl)c(Cl)c1 | > 50 | > 100 | – | 0 | –
CCC1S/C(=N/N=C(\C)c2ccc(Cl)c(Cl)c2)NC1=O (centres undefined) | > 50 | 76.7 | – | 49 | –
C/C(=N\N=C1/NC(=O)C(C(C)C)S1)c1ccc(Cl)c(Cl)c1 (centres undefined) | 16.9 | > 100 | >5.9 | 49 | –
O=C(Cn1ccnc1[N+](=O)[O-])NCc1ccccc1 [BENZNIDAZOLE] | 10.6 | > 100 | >9.4 | – | Activity (Trypanosoma cruzi [6]): Active; Activity (Trypanosoma cruzi [7]): Active; Activity (Trypanosoma cruzi [8]): >99%; Activity (Trypanosoma cruzi [9]): >99%; Activity (Trypanosoma cruzi [10]): Active; Activity (Mus musculus): Non-toxic
C/C(=N\N=C(\N)S)c1ccc(Cl)c(Cl)c1 | 7.1 | 13.4 | 1.7 | 85 | –
O=C(N[C@@H](Cn1ccnc1)c1ccc(Cl)cc1Cl)c1ccc(-c2nnc(-c3ccccc3)o2)cc1 | – | – | – | – | Activity (Leishmania): 60%
C/C(=N\N=C1/NC(=O)C(c2ccccc2)S1)c1ccc(Cl)c(Cl)c1 (centres undefined) | > 50 | 96.9 | – | 61 | –
C/C(=N\N=C1/NC(=O)CS1)c1ccc(Cl)c(Cl)c1 | > 50 | 76.5 | – | 54 | –
C/C(=N\N=C1\SCC(=O)N1c1ccccc1)c1ccc(Cl)c(Cl)c1 | > 50 | > 100 | – | 43 | –
CN(C)c1ccc(C(=C2C=CC(=[N+](C)C)C=C2)c2ccc(N(C)C)cc2)cc1 [GENTIAN VIOLET] | – | 0.45 | – | – | –
C/C(=N\N=C1\SC(C)C(=O)N1C)c1ccc(Cl)c(Cl)c1 (centres undefined) | > 50 | > 100 | – | 32 | –
C/C(=N\N=C1\SC(C(C)C)C(=O)N1c1ccccc1)c1ccc(Cl)c(Cl)c1 (centres undefined) | 1.7 | > 100 | >58 | 23 | Activity (Trypanosoma cruzi [6]): Active; Activity (Trypanosoma cruzi [7]): Active; IC50 (Trypanosoma cruzi [11]): 3.1 µM; Activity (Trypanosoma cruzi [8]): 86.7%; Activity (Trypanosoma cruzi [9]): 97.1%; Activity (Trypanosoma cruzi [10]): Active; Ratio IC50 (Trypanosoma cruzi [12]): 6; Ratio IC50 (Trypanosoma cruzi [13]): 4; Activity (Mus musculus): Non-toxic
C/C(=N\N=C1\SC(C)C(=O)N1c1ccccc1)c1ccc(Cl)c(Cl)c1 (centres undefined) | 4.2 | 26.1 | 6 | 43 | Activity (Trypanosoma cruzi [6]): Active; Activity (Trypanosoma cruzi [7]): Active; IC50 (Trypanosoma cruzi [11]): 5.9 µM; Ratio IC50 (Trypanosoma cruzi [12]): 2; Ratio IC50 (Trypanosoma cruzi [13]): 2
CNC(=S)N/N=C(\C)c1ccc(Cl)c(Cl)c1 | 11.2 | > 100 | – | 28 | –
C/C(=N\N=C1/NC(=O)C(C)S1)c1ccc(Cl)c(Cl)c1 (centres undefined) | 49.5 | > 100 | >2 | 49 | –
C/C(=N\N=C1\SC(C(C)C)C(=O)N1C)c1ccc(Cl)c(Cl)c1 (centres undefined) | > 50 | > 100 | – | 38 | –
CCC1S/C(=N/N=C(\C)c2ccc(Cl)c(Cl)c2)N(c2ccccc2)C1=O (centres undefined) | 2.9 | 23.3 | 8 | 24 | Activity (Trypanosoma cruzi [6]): Active; Activity (Trypanosoma cruzi [7]): Active; IC50 (Trypanosoma cruzi [11]): 3.2 µM; Ratio IC50 (Trypanosoma cruzi [12]): 3; Ratio IC50 (Trypanosoma cruzi [13]): 4
C/C(=N\N=C1\SC(c2ccccc2)C(=O)N1C)c1ccc(Cl)c(Cl)c1 (centres undefined) | 41.5 | 97.6 | – | 29 | –
C/C(=N\N=C1\SCC(=O)N1C)c1ccc(Cl)c(Cl)c1 | > 50 | > 100 | – | 0 | –
